# Reference: PMC3790647 (Clinical cancer research : an official journal of the …, 2013)
# System: patients with advanced solid tumors
# Assay: Safety and tolerability, first-in-human dose escalation
# Type: in vivo
# Settings: for Total number of AEs at each dose level: treatment-related clinical AEs
# Procedure, shortened: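 Open-label 3+3 escalation: oral once-daily dosing on days 1–5 every 14 days at 100, 200, 400, 600 and 800 mg, with 3–6 patients per level and 4 cycles. Adverse events were graded by NCI-CTC-AE v3.0 from first dose to 30 days after last dose. DLTs were assessed over the first 14 days. Evaluable patients had five consecutive doses plus safety evaluations over nine days.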
# [1] = first 4 treatment cycles, 68 cycles
compound,measurement,setting,value
CN(C)Cc1ccc(S(=O)(=O)n2ccc(/C=C/C(=O)NO)c2)cc1 [resminostat],"Dysgeusia, treatment-related, patients by maximum grade","100 mg (N=3), grade 1",1
same,"Fatigue, treatment-related, patients by maximum grade","100 mg (N=3), grade 1",1
same,Total number of AEs at each dose level,100 mg (N=3),2
same,"Nausea, treatment-related, patients by maximum grade","200 mg (N=3), grade 1",1
same,"ALT increase, treatment-related, patients by maximum grade","200 mg (N=3), grade 2",1
same,Total number of AEs at each dose level,200 mg (N=3),2
same,"Arrhythmia, treatment-related, patients by maximum grade","400 mg (N=3), grade 1",1
same,"Thrombocytopenia, treatment-related, patients by maximum grade","400 mg (N=3), grade 1",1
same,"Nausea, treatment-related, patients by maximum grade","400 mg (N=3), grade 2",2
same,Total number of AEs at each dose level,400 mg (N=3),4
same,"Anorexia, treatment-related, patients by maximum grade","600 mg (N=3), grade 1",1
same,"Depression, treatment-related, patients by maximum grade","600 mg (N=3), grade 1",1
same,"Diarrhea, treatment-related, patients by maximum grade","600 mg (N=3), grade 1",1
same,"Dysgeusia, treatment-related, patients by maximum grade","600 mg (N=3), grade 1",1
same,"Fatigue, treatment-related, patients by maximum grade","600 mg (N=3), grade 1",1
same,"Nausea, treatment-related, patients by maximum grade","600 mg (N=3), grade 1",3
same,"Vomiting, treatment-related, patients by maximum grade","600 mg (N=3), grade 1",2
same,"Anemia, treatment-related, patients by maximum grade","600 mg (N=3), grade 2",1
same,"Fatigue, treatment-related, patients by maximum grade","600 mg (N=3), grade 2",1
same,"Anorexia, treatment-related, patients by maximum grade","800 mg (N=7), grade 1",3
same,"Dysgeusia, treatment-related, patients by maximum grade","800 mg (N=7), grade 1",1
same,"Electrocardiogram QT prolongation, treatment-related, patients by maximum grade","800 mg (N=7), grade 1",1
same,"Epistaxis, treatment-related, patients by maximum grade","800 mg (N=7), grade 1",1
same,"Fatigue, treatment-related, patients by maximum grade","800 mg (N=7), grade 1",1
same,"Hypokalemia, treatment-related, patients by maximum grade","800 mg (N=7), grade 1",1
same,"Nausea, treatment-related, patients by maximum grade","800 mg (N=7), grade 1",4
same,"Vomiting, treatment-related, patients by maximum grade","800 mg (N=7), grade 1",2
same,"Weight decrease, treatment-related, patients by maximum grade","800 mg (N=7), grade 1",1
same,"AST increase, treatment-related, patients by maximum grade","800 mg (N=7), grade 2",1
same,"Anorexia, treatment-related, patients by maximum grade","800 mg (N=7), grade 2",1
same,"Diarrhea, treatment-related, patients by maximum grade","800 mg (N=7), grade 2",1
same,"Dysgeusia, treatment-related, patients by maximum grade","800 mg (N=7), grade 2",1
same,"Fatigue, treatment-related, patients by maximum grade","800 mg (N=7), grade 2",3
same,"Nausea, treatment-related, patients by maximum grade","800 mg (N=7), grade 2",2
same,"Vomiting, treatment-related, patients by maximum grade","800 mg (N=7), grade 2",2
same,"Weight decrease, treatment-related, patients by maximum grade","800 mg (N=7), grade 2",1
same,"ALT increase, treatment-related, patients by maximum grade","800 mg (N=7), grade 3",1
same,"Fatigue, treatment-related, patients by maximum grade","800 mg (N=7), grade 3",1
same,"Nausea, treatment-related, patients by maximum grade","800 mg (N=7), grade 3",1
same,"Vomiting, treatment-related, patients by maximum grade","800 mg (N=7), grade 3",1
same,Evaluable patients sustaining a DLT,"800 mg dose level, first cycle",1 of 6
same,"AST abnormalities, share of all administered cycles",68 cycles,21%
same,Patients who omitted doses due to treatment-related AEs,N=19,21%
same,Patients who underwent dose reductions due to treatment-related AEs,N=19,21%
same,"ALT increase, treatment-related, patients by maximum grade","Total (N=19), grade 1",2
same,"AST increase, treatment-related, patients by maximum grade","Total (N=19), grade 1",1
same,"Anemia, treatment-related, patients by maximum grade","Total (N=19), grade 1",1
same,"Anorexia, treatment-related, patients by maximum grade","Total (N=19), grade 1",4
same,"Arrhythmia, treatment-related, patients by maximum grade","Total (N=19), grade 1",1
same,"Depression, treatment-related, patients by maximum grade","Total (N=19), grade 1",1
same,"Diarrhea, treatment-related, patients by maximum grade","Total (N=19), grade 1",1
same,"Dysgeusia, treatment-related, patients by maximum grade","Total (N=19), grade 1",3
same,"Electrocardiogram QT prolongation, treatment-related, patients by maximum grade","Total (N=19), grade 1",1
same,"Epistaxis, treatment-related, patients by maximum grade","Total (N=19), grade 1",1
same,"Fatigue, treatment-related, patients by maximum grade","Total (N=19), grade 1",3
same,"Hypokalemia, treatment-related, patients by maximum grade","Total (N=19), grade 1",1
same,"Nausea, treatment-related, patients by maximum grade","Total (N=19), grade 1",8
same,"Thrombocytopenia, treatment-related, patients by maximum grade","Total (N=19), grade 1",1
same,"Vomiting, treatment-related, patients by maximum grade","Total (N=19), grade 1",4
same,"Weight decrease, treatment-related, patients by maximum grade","Total (N=19), grade 1",1
same,"Anorexia, treatment-related, patients by maximum grade","Total (N=19), grade 2",1
same,"Diarrhea, treatment-related, patients by maximum grade","Total (N=19), grade 2",1
same,"Dysgeusia, treatment-related, patients by maximum grade","Total (N=19), grade 2",1
same,"Fatigue, treatment-related, patients by maximum grade","Total (N=19), grade 2",4
same,"Nausea, treatment-related, patients by maximum grade","Total (N=19), grade 2",4
same,"Vomiting, treatment-related, patients by maximum grade","Total (N=19), grade 2",2
same,"Weight decrease, treatment-related, patients by maximum grade","Total (N=19), grade 2",1
same,"Fatigue, treatment-related, patients by maximum grade","Total (N=19), grade 3",1
same,"Nausea, treatment-related, patients by maximum grade","Total (N=19), grade 3",1
same,"Vomiting, treatment-related, patients by maximum grade","Total (N=19), grade 3",1
same,Grade 4 treatment-related adverse events,all dose levels,No grade 4 treatment-related adverse event
same,Treatment-related deaths,all dose levels,No treatment-related deaths
same,"Anemia regardless of causality, patients","all grades, N=19",89%
same,"GGT elevation regardless of causality, patients","all grades, N=19",80%
same,"Hypermagnesemia, patients","all grades, N=19",26%
same,"Hypokalemia, patients","all grades, N=19",58%
same,"Hyponatremia, patients","all grades, N=19",58%
same,"Lymphopenia, patients","all grades, N=19",89%
same,"Neutropenia, patients","all grades, N=19",21%
same,"Grade 1-2 dysgeusia, patients",all patients (N=19),21%
same,Patients with SAEs unrelated to treatment,all patients (N=19),37%
same,Patients with treatment-related SAE,all patients (N=19),11%
same,"Treatment-related anorexia, irrespective of grade, patients",all patients (N=19),26%
same,"Treatment-related fatigue, irrespective of grade, patients",all patients (N=19),42%
same,"Treatment-related nausea, irrespective of grade, patients",all patients (N=19),68%
same,"Treatment-related vomiting, irrespective of grade, patients",all patients (N=19),37%
same,Number of treatment-related serious adverse events (SAE),"all patients (N=19), both patients in 800 mg cohort",3
same,"Anorexia, irrespective of causality and grade, share of administered cycles",[1],31%
same,"Fatigue, irrespective of causality and grade, share of administered cycles",[1],40%
same,"Grade 3 fatigue, number of treatment cycles",[1],3 treatment cycles
same,"Nausea, irrespective of causality and grade, share of administered cycles",[1],60%
same,"Hypokalemia, patients","grade 1, N=19",47%
same,"Hyponatremia, patients","grade 1, N=19",47%
same,"Leukopenia, patients","grade 1-2, N=19",37%
same,"Thrombocytopenia, patients","grade 1-2, N=19",37%
same,"Anemia regardless of causality, patients","grade 2, N=19",47%
same,"Lymphopenia, patients","grade 2, N=19",42%
same,"Anemia regardless of causality, patients","grade 3, N=19",11%
same,"GGT elevation, patients","grade 3, N=19",11%
same,"Hypokalemia, patients","grade 3, N=19",11%
same,"Hyponatremia, patients","grade 3, N=19",11%
same,"Lymphopenia, patients","grade 3, N=19",21%
same,Maximum tolerated dose (MTD),"once-daily days 1-5 every 14 days, up to 800 mg",not reached
same,Recommended phase II dose (RP2D),orally once-daily on days 1-5 every 14 days,600 mg
